{
  "source": "paper PMC3150598",
  "about": "(Journal of medicinal chemistry, 2011)",
  "key": {"[1]": {"experiment": "Blood half-life of 1a after i.v. or p.o. administration", "assay_type": "in vivo, C57BL/6 mice", "conditions": "for dosed compound still present in whole blood: i.v., after initial burst phase"}, "[2]": {"tested_on": "A2780 human ovarian cancer cells", "experiment": "PET-CT of A2780 tumor xenograft before and after competition with cold SAHA", "assay_type": "in vivo, Nu/Nu mice", "conditions": "after systemic administration"}, "[3]": {"experiment": "Biodistribution of 1a after i.v. injection", "assay_type": "in vivo, C57BL/6 mice", "conditions": "1 hour and 3 hours after i.v. injection", "in_short": "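Six C57BL/6 mice received 241 ± 18 μCi of the 18F-labelled test compound by tail-vein i.v. injection. Groups were killed at 1 h (n=3) and 3 h (n=3) post-injection. Tissues were excised and weighed, and radioactivity was gamma-counted and expressed as %ID/g.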"}, "[4]": {"tested_on": "HDACs 1–9", "experiment": "HDAC assay: biochemical profiling against purified HDAC isoforms"}, "[5]": {"tested_on": "HDAC", "conditions": "cited from earlier work"}, "[6]": {"tested_on": "HDAC", "conditions": "cited from earlier work", "remark": "listed apart in the source"}},
  "data": [
    {"smiles": "O=C(CCCCCCC(=O)Nc1ccc([18F])cc1)NO", "note": "[1a, 18F-suberoylanilide hydroxamic acid]", "values": [
      {"measurement": "dosed compound still present in whole blood", "setting": "[1]; formulation A (60% PEG400, 40% water)", "value": "< 1", "unit": "%"},
      {"measurement": "dosed compound still present in whole blood", "setting": "[1]; formulation B (10%DMSO, 90% water)", "value": "~3", "unit": "%"},
      {"measurement": "terminal half-life relative to initial t1/2", "setting": "[1]; single bolus i.v.", "value": "approximately 10 times longer"},
      {"measurement": "accumulation in tumors", "setting": "[2]", "value": "accumulate in tumors in a time-dependent manner"},
      {"measurement": "concentration in cardiac tissue", "setting": "[3]", "value": "comparatively low concentrations"},
      {"measurement": "tissues with highest concentration", "setting": "[3]", "value": "kidney, liver and blood"},
      {"measurement": "tissues with lowest concentration", "setting": "[3]", "value": "thymus and brain"},
      {"measurement": "HDAC potency", "setting": "[4]", "value": "low nanomolar potency"}
    ]},
    {"smiles": "O=C(CCCCCCC(=O)Nc1ccc([19F])cc1)NO", "note": "[1b, N-Hydroxy-N'-(4-fluorophenyl)octanediamide]", "values": [
      {"measurement": "potency and selectivity of inhibition of primary HDAC targets compared with SAHA", "setting": "[4]; HDACs 1–3 and 6", "value": "virtually indistinguishable from SAHA"},
      {"measurement": "HDAC isoforms inhibited", "setting": "[4]; profiled against purified HDACs 1–9", "value": "inhibited only HDACs 1–3 and 6"}
    ]},
    {"smiles": "Nc1ccccc1NC(=O)c1ccc(CNC(=O)OCc2cccnc2)cc1", "note": "[5b]", "values": [
      {"measurement": "HDAC isoform selectivity", "setting": "[5]", "value": "selective for HDAC1–3"},
      {"measurement": "potency relative to SAHA (fold less potent)", "setting": "[5]", "value": "20–70 fold"}
    ]},
    {"smiles": "O=C(C[18F])NCCCCCC(=O)Nc1ccccc1", "note": "[compound 4, 6-([18F]-fluoroacetamide)-1-hexanoicanilide]", "values": [
      {"measurement": "metabolism in vivo", "setting": "[6]", "value": "rapidly metabolized in vivo"}
    ]}
  ]
}
